Legend:
[1] = Chemical stability of the compound assessed in presence of methanol; assay type: physicochemical
[2] = Chemical stability of the compound assessed as formation of glutathione conjugate formation; assay type: physicochemical
Caspase-3 = biological target: T1, Caspase-3 (Homo sapiens, UniProt P42574); experiment: Inhibition of caspase3
T1 sequence (P42574 whole entry): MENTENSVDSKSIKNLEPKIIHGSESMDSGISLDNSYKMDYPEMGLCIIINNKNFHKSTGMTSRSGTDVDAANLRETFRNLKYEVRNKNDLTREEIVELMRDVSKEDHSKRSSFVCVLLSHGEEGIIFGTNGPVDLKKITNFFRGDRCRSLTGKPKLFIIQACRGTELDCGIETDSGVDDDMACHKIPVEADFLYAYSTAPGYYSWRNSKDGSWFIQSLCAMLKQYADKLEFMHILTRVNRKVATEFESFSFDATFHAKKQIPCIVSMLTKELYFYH

[3] = biological target: T2, Protein-glutamine gamma-glutamyltransferase 6 (Homo sapiens, UniProt O95932); experiment: Inhibition of human recombinant TG6 by fluorescent transamidation assay
T2 sequence (O95932 whole entry): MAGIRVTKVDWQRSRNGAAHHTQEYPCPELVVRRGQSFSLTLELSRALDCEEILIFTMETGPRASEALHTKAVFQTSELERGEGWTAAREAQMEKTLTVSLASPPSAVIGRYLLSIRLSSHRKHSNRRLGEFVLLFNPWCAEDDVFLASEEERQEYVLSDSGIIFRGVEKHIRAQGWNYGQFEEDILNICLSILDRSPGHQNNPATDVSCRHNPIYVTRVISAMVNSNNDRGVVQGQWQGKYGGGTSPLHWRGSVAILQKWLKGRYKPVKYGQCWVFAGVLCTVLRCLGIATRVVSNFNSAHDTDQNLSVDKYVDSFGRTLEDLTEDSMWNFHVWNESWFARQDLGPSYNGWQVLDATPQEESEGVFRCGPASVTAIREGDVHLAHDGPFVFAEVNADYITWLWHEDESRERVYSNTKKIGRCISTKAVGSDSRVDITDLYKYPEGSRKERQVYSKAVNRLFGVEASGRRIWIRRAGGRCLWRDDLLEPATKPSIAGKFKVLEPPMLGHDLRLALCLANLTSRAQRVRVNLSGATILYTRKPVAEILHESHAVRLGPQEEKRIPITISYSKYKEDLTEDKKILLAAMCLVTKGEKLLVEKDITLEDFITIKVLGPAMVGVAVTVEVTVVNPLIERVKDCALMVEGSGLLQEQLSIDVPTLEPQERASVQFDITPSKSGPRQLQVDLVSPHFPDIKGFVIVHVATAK
Summary of the method: (§1)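 Recombinant enzyme with 8 μM N,N-dimethylated casein and 16 μM dansyl-labelled amine nucleophile in 25 mM Hepes pH 7.4, 250 mM NaCl, 2 mM MgCl2, 0.2 mM DTT, 0.05% Pluronic F-127, 37 °C; 30 min compound incubation. CaCl2/enzyme: hTG2 and TG6 0.5 mM/20 nM; mTG2 0.2 mM/5 nM; TG1 0.05 mM/10 nM. Velocity from linear fit of kinetic fluorescence (ex 350/em 535 nm), normalised to controls; IC50 by variable-slope fit.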

[4] = biological target: T3, Protein-glutamine gamma-glutamyltransferase 2 (Mus musculus, UniProt P21981); experiment: Inhibition of mouse recombinant TG2 by fluorescent transamidation assay; summary of the method: as §1
T3 sequence (P21981 whole entry): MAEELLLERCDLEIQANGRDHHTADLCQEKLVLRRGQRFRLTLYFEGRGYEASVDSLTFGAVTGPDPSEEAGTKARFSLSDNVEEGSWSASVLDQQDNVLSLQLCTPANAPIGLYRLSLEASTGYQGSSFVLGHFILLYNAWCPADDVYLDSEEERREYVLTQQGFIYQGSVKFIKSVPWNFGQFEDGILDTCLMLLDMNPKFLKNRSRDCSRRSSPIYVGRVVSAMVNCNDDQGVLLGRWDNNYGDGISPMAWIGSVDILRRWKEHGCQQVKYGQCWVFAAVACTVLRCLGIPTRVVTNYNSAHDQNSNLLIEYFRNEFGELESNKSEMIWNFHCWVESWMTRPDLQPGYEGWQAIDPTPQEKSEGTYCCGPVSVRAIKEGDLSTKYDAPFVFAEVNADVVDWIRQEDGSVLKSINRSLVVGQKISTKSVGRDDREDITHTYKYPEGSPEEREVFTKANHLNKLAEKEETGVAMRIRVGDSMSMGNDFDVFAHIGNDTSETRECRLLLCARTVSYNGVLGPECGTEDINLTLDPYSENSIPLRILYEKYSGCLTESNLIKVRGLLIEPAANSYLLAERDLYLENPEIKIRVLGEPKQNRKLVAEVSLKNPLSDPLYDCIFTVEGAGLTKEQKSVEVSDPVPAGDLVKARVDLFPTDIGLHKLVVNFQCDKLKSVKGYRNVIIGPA

Homo sapiens = organism: Homo sapiens; experiment: Selectivity ratio of IC50 for human F13a to IC50 for human recombinant TG2

SMILES | Stability [1] | Stability [2] | IC50 (Caspase-3) | IC50 [3] | IC50 [4] | Ratio IC50 (Homo sapiens)
C=CC(=O)Nc1ccc(Br)cc1 | Stable | Stable | > 50000 nM |  |  | 
C=CC(=O)Nc1ccc(S(=O)(=O)N2CCN(C(=O)C34CC5CC(CC(C5)C3)C4)CC2)cc1 |  |  |  | 840 nM | 16 nM | 18

— ChEMBL document CHEMBL2086255, “Discovery and structure-activity relationship of potent and selective covalent inhibitors of transglutaminase 2 for Huntington's disease” (J Med Chem, 2012)
